In ChEMBL document CHEMBL3045217, “Factors affecting the synergy of thiabendazole, sodium bicarbonate, and heat to control postharvest green mold of citrus fruit” (J Agric Food Chem, 2008):

Key:
Fruit surface [1] = test: Drug residues on Citrus sinensis cvs. Salustiana (Salustiana oranges) fruit surface at 600 mg/L treated for 3 min at 20 degC postharvest measured after overnight incubation at 17 degC by GC analysis; type: ADME; details: 0.05 h
In short: (§1)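 'Salustiana' oranges were washed with water and air-dried. They were dipped 1 or 3 min in TBZ 600 mg/L at 20 or 50 °C, or 1 min in TBZ 600 mg/L plus 2% SBC at 20 °C, then dried overnight at 17 °C in the dark. Surface residue was taken by water extraction and wax residue by chloroform extraction. Inner residue was measured in fruit after both extractions. Extracts were dried under N2, taken up in acetone and analysed by GC. Values are mg/kg on a whole-fruit basis.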

Cuticular wax [2] = test: Drug residues in Citrus sinensis cvs. Salustiana (Salustiana oranges) cuticular wax at 600 mg/L treated for 3 min at 20 degC postharvest measured after overnight incubation at 17 degC by GC analysis; type: ADME; details: 0.05 h; in short: as §1
Penicillium digitatum [3] = test: Fungicidal activity against TBZ-sensitive Penicillium digitatum infected Valencia oranges assessed as postharvest green mold incidence at 200 mg/L treated for 1 min at 50 degC at 20 hr after fungal conidial inoculation measured after 7 days of storage at 20 degC (water Rvb = 53.3%); type: functional
In short: (§2)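 Fruit were surface-disinfected in 1 g/L hypochlorite for 30 s, rinsed, dried, then wounded twice equatorially (2 mm × 2 mm rod). Inoculation was a 1 min dip in P. digitatum conidia, 1 × 10^5 conidia/mL final. Fruit were held 20 h at 20 °C and 90% RH, dipped 1 min (SBC wt/vol), and air-dried. Storage was 20 °C, 90% RH. Decay incidence (% fruit with lesions) was scored at 5 d for mandarins and 7 d for oranges. Three replicates of 40 fruit were used; arcsin-transformed data were compared by LSD, p ≤ 0.05.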

Fruit [4] = test: Drug residues in Citrus sinensis cvs. Valencia late (Valencia oranges) at 600 mg/L treated for 1 min at 20 degC postharvest measured immediately post-drug treatment by GC analysis; type: ADME
In short: (§3)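 'Valencia' oranges were dipped 1 min in TBZ at 600 mg/L (20 °C, ±0.5, 1 or 2% wt/vol SBC), 400 mg/L (40 °C, ±SBC) or 200 mg/L (50 °C, alone), then air-dried. They were sampled at 0, 10 and 20 days at 17 °C. Peel of five fruit was frozen, and 5 g of homogenate was extracted with ethyl acetate/hexane (1/1) plus NaCl. The extract was dried under N2, taken up in acetone and analysed by GC. Results are mg/kg on a whole-fruit basis.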

Fruit [5] = test: Drug residues in Citrus sinensis cvs. Valencia late (Valencia oranges) at 600 mg/L treated for 1 min at 20 degC postharvest measured immediately post-drug treatment in presence of 2% SBC by GC analysis; type: ADME; in short: as §3
Fruit [6] = test: Total drug residues in Citrus sinensis cvs. Salustiana (Salustiana oranges) fruit at 600 mg/L treated for 1 min at 50 degC postharvest measured after overnight incubation at 17 degC by GC analysis; type: ADME
In short: (§4)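 'Salustiana' oranges were water-washed, dried, dipped, then dried overnight at 17 °C in the dark. Unextracted fruit were used for total residues. Peel from five oranges was frozen at -18 °C. 5 g homogenized peel was extracted with 10 mL ethyl acetate/hexane (1/1) plus 2 g NaCl, shaken 30 min, then 1 mL of organic layer was dried under N2, redissolved in acetone, and run by GC without cleanup. Results are on a whole-fruit basis.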

Penicillium digitatum [7] = test: Fungicidal activity against Penicillium digitatum infected Valenica oranges assessed as fruit weight loss at 200 mg/L treated for 1 min at 50 degC postharvest at 20 hr after fungal conidial inoculation measured after 7 days of storage at 17 degC (water Rvb = 3.23%); type: functional
Fruit surface [8] = test: Drug residues on Citrus sinensis cvs. Salustiana (Salustiana oranges) fruit surface at 600 mg/L treated for 1 min at 20 degC postharvest measured after overnight incubation at 17 degC in presence of 2% SBC by GC analysis; type: ADME; in short: as §1
Penicillium digitatum [9] = test: Fungicidal activity against TBZ-sensitive Penicillium digitatum infected Nova mandarins assessed as postharvest green mold incidence at 600 mg/L treated for 1 min at 20 degC at 20 hr after fungal conidial inoculation measured after 5 days of storage at 20 degC (water Rvb = 100%); type: functional; in short: as §2
Penicillium digitatum [10] = test: Fungicidal activity against Penicillium digitatum infected Valenica oranges assessed as fruit weight loss at 400 mg/L treated for 1 min at 40 degC postharvest at 20 hr after fungal conidial inoculation measured after 7 days of storage at 17 degC in presence of 0.5% SBC (water Rvb = 4.07%); type: functional
Penicillium digitatum [11] = test: (§5) Fungicidal activity against TBZ-sensitive Penicillium digitatum infected Valencia oranges assessed as postharvest green mold incidence at 400 mg/L treated for 1 min at 40 degC at 20 hr after fungal conidial inoculation measured after 7 days of storage at 20 degC in presence of 2% SBC (water Rvb = 14.2%); type: functional; in short: as §2
Penicillium digitatum [12] = test: Fungicidal activity against Penicillium digitatum infected Valenica oranges assessed as fruit weight loss at 600 mg/L treated for 1 min at 20 degC postharvest at 20 hr after fungal conidial inoculation measured after 7 days of storage at 17 degC in presence of 1% SBC (water Rvb = 3.89%); type: functional
Fruit [13] = test: Total drug residues in Citrus sinensis cvs. Salustiana (Salustiana oranges) fruit at 600 mg/L treated for 1 min at 20 degC postharvest measured after overnight incubation at 17 degC by GC analysis; type: ADME; in short: as §4
Penicillium digitatum [14] = test: (§6) Fungicidal activity against TBZ-resistant Penicillium digitatum infected Nova mandarins assessed as postharvest green mold incidence at 600 mg/L treated for 1 min at 20 degC at 20 hr after fungal conidial inoculation measured after 5 days of storage at 20 degC in presence of 0.5% SBC (water Rvb = 86.7%); type: functional
Fruit [15] = test: Drug residues in Citrus sinensis cvs. Valencia late (Valencia oranges) at 400 mg/L treated for 1 min at 40 degC postharvest measured after 10 days of storage at 17 degC in presence of 0.5% SBC by GC analysis; type: ADME; in short: as §3
Penicillium digitatum [16] = test: Fungicidal activity against Penicillium digitatum infected Valenica oranges assessed as fruit weight loss at 400 mg/L treated for 1 min at 40 degC postharvest at 20 hr after fungal conidial inoculation measured after 21 days of storage at 17 degC (water Rvb = 8.83%); type: functional
Penicillium digitatum [17] = test: Fungicidal activity against Penicillium digitatum infected Valenica oranges assessed as fruit weight loss at 400 mg/L treated for 1 min at 40 degC postharvest at 20 hr after fungal conidial inoculation measured after 14 days of storage at 17 degC in presence of 2% SBC (water Rvb = 9.20%); type: functional
Penicillium digitatum [18] = test: as §5, with “0.5%” for “2%”, “42.5%)” for “14.2%)”; type: functional; in short: as §2
Cuticular wax [19] = test: Drug residues in Citrus sinensis cvs. Salustiana (Salustiana oranges) cuticular wax at 600 mg/L treated for 1 min at 20 degC postharvest measured after overnight incubation at 17 degC in presence of 2% SBC by GC analysis; type: ADME; in short: as §1
Penicillium digitatum [20] = test: Fungicidal activity against Penicillium digitatum infected Valenica oranges assessed as fruit weight loss at 600 mg/L treated for 1 min at 20 degC postharvest at 20 hr after fungal conidial inoculation measured after 21 days of storage at 17 degC in presence of 2% SBC (water Rvb = 11.89%); type: functional
Penicillium digitatum [21] = test: as §6, with “TBZ-sensitive” for “TBZ-resistant”, “2%” for “0.5%”, “96.7%)” for “86.7%)”; type: functional; in short: as §2

c1ccc2[nH]c(-c3cscn3)nc2c1 [THIABENDAZOLE]
Drug uptake (Fruit surface [1]): 0.69 mg/kg
Drug uptake (Cuticular wax [2]): 0.11 mg/kg
Activity (Penicillium digitatum [3]): 5.8%
Drug uptake (Fruit [4]): 1.59 mg/kg
Drug uptake (Fruit [5]): 1.22 mg/kg
Drug uptake (Fruit [6]): 1.12 mg/kg
Activity (Penicillium digitatum [7]): 2.98%
Drug uptake (Fruit surface [8]): 0.53 mg/kg
Activity (Penicillium digitatum [9]): 0%
Activity (Penicillium digitatum [10]): 4.23%
Activity (Penicillium digitatum [11]): 12.5%
Activity (Penicillium digitatum [12]): 4.33%
Drug uptake (Fruit [13]): 1.04 mg/kg
Activity (Penicillium digitatum [14]): 93.3%
Drug uptake (Fruit [15]): 0.76 mg/kg
Activity (Penicillium digitatum [16]): 8.96%
Activity (Penicillium digitatum [17]): 9.45%
Activity (Penicillium digitatum [18]): 16.7%
Drug uptake (Cuticular wax [19]): 0.46 mg/kg
Activity (Penicillium digitatum [20]): 13.39%
Activity (Penicillium digitatum [21]): 0%
